Assays:
[1] = target: Serine/threonine-protein kinase MARK1 (Homo sapiens) (UniProt Q9P0L2); test: Inhibition of MARK1 at 1 uM
Procedure, shortened: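 Kinase-panel screen using KINOMEscan technology, with 250–400 kinases per panel. Each compound was tested at a single concentration, and inhibition of each kinase was recorded. Selectivity was summarised as S(90), the fraction of kinases inhibited by more than 90%.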

[2] = target: Serine/threonine-protein kinase PAK 5 (Homo sapiens) (UniProt Q9P286); test: Inhibition of PAK7 at 1 uM
Chain of Serine/threonine-protein kinase PAK 5 (Homo sapiens) (Q9P286 whole entry, looked up, canonical isoform): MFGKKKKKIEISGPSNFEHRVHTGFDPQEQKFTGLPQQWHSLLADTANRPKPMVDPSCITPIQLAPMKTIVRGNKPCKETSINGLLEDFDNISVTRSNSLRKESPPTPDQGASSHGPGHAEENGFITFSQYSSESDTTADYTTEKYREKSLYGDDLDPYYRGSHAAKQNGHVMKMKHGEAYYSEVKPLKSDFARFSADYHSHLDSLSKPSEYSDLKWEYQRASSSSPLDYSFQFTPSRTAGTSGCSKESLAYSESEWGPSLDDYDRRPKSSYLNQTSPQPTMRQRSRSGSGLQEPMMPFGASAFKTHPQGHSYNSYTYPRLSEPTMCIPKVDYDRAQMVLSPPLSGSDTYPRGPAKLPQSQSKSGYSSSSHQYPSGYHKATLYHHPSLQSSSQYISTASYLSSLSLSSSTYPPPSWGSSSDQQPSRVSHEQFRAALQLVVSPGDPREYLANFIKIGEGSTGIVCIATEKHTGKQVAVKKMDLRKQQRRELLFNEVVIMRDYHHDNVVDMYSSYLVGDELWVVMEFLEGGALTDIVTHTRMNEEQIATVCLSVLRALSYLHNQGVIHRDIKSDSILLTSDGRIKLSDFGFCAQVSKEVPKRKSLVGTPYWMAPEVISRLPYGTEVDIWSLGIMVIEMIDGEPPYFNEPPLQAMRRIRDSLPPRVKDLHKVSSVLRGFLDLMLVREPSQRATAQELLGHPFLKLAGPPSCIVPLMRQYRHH

[3] = system: Phosphatidylinositol 4,5-bisphosphate 3-kinase catalytic subunit alpha isoform (Homo sapiens), P42336 [E545A]; test: Inhibition of PIK3CA E545A mutant at 1 uM
[4] = target: Ribosomal protein S6 kinase alpha-2 (Homo sapiens) (UniProt Q15349); test: Inhibition of RPS6KA2 C-terminal domain2 at 1 uM
[5] = target: NT-3 growth factor receptor (Homo sapiens) (UniProt Q16288); test: Inhibition of TRKC at 1 uM
[6] = target: T1, Tyrosine-protein kinase receptor TYRO3 (Homo sapiens) (UniProt Q06418); test: Inhibition of TYRO3 at 1 uM
T1 sequence (whole entry): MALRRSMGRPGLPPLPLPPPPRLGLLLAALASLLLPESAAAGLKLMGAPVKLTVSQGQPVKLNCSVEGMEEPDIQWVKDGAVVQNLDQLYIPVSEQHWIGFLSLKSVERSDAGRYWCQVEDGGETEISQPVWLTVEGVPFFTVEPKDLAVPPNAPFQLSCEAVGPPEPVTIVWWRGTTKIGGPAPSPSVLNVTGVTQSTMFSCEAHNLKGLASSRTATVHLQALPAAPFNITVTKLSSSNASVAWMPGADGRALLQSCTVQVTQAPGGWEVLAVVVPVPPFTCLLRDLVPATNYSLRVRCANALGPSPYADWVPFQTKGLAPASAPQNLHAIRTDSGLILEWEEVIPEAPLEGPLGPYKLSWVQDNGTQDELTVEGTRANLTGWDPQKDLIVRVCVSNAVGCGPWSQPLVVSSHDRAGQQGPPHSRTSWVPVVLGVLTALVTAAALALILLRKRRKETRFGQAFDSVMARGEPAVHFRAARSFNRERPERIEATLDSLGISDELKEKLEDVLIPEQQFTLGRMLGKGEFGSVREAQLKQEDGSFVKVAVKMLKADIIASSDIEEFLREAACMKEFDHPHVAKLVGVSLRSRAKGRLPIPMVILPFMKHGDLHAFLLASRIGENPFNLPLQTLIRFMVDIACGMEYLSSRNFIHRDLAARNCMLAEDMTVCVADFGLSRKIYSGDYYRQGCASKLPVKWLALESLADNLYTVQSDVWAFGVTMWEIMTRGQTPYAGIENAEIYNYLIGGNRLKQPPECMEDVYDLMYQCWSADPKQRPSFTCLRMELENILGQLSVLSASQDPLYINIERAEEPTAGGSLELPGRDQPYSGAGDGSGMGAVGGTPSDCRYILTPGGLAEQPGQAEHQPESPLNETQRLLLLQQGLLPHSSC

[7] = target: Wee1-like protein kinase (Homo sapiens) (UniProt P30291); test: Inhibition of WEE1 at 1 uM
Chain of Wee1-like protein kinase (Homo sapiens) (P30291 whole entry, looked up): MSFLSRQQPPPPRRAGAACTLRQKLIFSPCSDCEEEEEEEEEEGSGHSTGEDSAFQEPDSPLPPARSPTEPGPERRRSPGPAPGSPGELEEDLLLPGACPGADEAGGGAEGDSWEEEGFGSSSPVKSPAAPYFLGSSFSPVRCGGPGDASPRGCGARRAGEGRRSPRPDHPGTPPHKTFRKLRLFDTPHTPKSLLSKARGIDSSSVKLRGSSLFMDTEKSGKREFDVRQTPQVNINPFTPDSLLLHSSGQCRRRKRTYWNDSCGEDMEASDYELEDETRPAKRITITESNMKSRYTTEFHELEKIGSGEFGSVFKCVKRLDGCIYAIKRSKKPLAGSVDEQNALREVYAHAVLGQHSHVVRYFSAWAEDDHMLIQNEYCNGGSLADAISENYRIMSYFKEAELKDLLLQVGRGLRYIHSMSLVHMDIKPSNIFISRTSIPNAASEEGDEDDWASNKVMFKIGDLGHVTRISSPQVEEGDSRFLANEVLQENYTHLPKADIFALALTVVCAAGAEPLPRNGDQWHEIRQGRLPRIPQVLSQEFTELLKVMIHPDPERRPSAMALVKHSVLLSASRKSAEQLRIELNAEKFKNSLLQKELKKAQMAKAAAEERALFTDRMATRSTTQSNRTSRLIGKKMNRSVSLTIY

[8] = target: Tyrosine-protein kinase Yes (Homo sapiens) (UniProt P07947); test: Inhibition of YES at 1 uM
Chain of Tyrosine-protein kinase Yes (Homo sapiens) (P07947 2-543 limits assumed): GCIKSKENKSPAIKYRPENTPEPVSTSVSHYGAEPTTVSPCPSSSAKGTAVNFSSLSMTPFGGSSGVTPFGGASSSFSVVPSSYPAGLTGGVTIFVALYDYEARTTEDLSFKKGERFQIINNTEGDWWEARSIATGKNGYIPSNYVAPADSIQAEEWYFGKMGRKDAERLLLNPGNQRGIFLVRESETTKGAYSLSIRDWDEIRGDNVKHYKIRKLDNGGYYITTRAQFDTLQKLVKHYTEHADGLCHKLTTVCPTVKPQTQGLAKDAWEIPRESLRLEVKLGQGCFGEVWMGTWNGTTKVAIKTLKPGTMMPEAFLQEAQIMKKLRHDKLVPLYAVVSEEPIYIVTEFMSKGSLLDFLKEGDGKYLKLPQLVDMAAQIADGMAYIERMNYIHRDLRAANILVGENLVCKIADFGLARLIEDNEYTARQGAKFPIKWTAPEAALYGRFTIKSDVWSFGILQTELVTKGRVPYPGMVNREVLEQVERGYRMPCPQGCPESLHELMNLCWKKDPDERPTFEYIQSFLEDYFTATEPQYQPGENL

[9] = target: Bone morphogenetic protein receptor type-1A (Homo sapiens) (UniProt P36894); test: Inhibition of BMPR1A at 1 uM
Procedure, shortened: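 Ambit KINOMEscan screen at a single concentration across a 250–400 kinase panel, recorded as percent inhibition. Selectivity was expressed as S(90), the fraction of kinases inhibited >90%.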

[10] = target: T2, Calcium/calmodulin-dependent protein kinase type IV (Homo sapiens) (UniProt Q16566); test: Inhibition of CAMK4 at 1 uM
T2 sequence (whole entry): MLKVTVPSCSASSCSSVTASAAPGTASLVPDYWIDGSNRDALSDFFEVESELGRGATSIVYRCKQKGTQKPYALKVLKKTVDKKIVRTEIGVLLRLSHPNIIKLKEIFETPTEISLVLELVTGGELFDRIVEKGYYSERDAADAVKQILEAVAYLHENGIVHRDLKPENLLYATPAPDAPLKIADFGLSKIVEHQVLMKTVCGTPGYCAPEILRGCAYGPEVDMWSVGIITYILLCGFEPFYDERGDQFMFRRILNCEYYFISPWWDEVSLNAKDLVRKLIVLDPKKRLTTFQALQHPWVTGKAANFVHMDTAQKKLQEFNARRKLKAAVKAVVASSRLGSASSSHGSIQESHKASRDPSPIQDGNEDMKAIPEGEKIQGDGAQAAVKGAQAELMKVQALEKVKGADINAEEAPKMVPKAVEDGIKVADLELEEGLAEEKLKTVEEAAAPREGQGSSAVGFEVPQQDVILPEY

[11] = target: Dual specificity protein kinase CLK4 (Homo sapiens) (UniProt Q9HAZ1); test: Inhibition of CLK4 at 1 uM
Chain of Dual specificity protein kinase CLK4 (Homo sapiens) (Q9HAZ1 whole entry, looked up): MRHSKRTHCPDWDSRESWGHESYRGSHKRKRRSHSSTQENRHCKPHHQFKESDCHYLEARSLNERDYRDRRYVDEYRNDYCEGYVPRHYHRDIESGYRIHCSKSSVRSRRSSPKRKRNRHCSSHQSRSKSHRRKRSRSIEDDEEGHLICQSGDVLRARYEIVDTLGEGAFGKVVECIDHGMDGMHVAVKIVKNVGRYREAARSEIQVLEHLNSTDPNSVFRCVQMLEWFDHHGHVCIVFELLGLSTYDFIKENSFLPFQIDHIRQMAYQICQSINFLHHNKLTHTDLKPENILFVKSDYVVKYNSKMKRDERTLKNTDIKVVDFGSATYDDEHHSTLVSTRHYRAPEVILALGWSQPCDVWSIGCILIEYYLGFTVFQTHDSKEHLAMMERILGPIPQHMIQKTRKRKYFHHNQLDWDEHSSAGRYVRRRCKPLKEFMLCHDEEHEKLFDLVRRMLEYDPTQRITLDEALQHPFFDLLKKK
Procedure, shortened: (§1)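 Single-concentration screen using Ambit Bioscience KINOMEscan technology across a panel of 250–400 kinases. Per-kinase inhibition from this screen was summarized as S(90), the fraction of kinases inhibited by more than 90%.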

[12] = target: Casein kinase I isoform gamma-1 (Homo sapiens) (UniProt Q9HCP0); test: Inhibition of CSNK1G1 at 1 uM; procedure, shortened: as §1
Chain of Casein kinase I isoform gamma-1 (Homo sapiens) (Q9HCP0 whole entry, looked up, canonical isoform): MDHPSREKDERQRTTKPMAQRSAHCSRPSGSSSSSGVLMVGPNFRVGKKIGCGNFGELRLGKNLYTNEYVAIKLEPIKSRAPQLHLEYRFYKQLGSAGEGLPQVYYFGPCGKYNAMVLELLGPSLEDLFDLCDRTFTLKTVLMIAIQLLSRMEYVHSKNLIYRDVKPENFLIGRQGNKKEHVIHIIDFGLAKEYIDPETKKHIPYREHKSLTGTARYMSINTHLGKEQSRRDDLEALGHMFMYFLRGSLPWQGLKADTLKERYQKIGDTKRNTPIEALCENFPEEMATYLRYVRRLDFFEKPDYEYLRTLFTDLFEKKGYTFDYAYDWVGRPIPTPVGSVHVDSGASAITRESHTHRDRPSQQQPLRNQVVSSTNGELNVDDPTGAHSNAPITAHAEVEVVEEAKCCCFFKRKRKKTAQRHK

[13] = target: Ephrin type-A receptor 2 (Homo sapiens) (UniProt P29317); test: Inhibition of EPHA2 at 1 uM; procedure, shortened: as §1
[14] = target: Ephrin type-A receptor 5 (Homo sapiens) (UniProt P54756); test: Inhibition of EPHA5 at 1 uM; procedure, shortened: as §1
Chain of Ephrin type-A receptor 5 (Homo sapiens) (P54756 whole entry): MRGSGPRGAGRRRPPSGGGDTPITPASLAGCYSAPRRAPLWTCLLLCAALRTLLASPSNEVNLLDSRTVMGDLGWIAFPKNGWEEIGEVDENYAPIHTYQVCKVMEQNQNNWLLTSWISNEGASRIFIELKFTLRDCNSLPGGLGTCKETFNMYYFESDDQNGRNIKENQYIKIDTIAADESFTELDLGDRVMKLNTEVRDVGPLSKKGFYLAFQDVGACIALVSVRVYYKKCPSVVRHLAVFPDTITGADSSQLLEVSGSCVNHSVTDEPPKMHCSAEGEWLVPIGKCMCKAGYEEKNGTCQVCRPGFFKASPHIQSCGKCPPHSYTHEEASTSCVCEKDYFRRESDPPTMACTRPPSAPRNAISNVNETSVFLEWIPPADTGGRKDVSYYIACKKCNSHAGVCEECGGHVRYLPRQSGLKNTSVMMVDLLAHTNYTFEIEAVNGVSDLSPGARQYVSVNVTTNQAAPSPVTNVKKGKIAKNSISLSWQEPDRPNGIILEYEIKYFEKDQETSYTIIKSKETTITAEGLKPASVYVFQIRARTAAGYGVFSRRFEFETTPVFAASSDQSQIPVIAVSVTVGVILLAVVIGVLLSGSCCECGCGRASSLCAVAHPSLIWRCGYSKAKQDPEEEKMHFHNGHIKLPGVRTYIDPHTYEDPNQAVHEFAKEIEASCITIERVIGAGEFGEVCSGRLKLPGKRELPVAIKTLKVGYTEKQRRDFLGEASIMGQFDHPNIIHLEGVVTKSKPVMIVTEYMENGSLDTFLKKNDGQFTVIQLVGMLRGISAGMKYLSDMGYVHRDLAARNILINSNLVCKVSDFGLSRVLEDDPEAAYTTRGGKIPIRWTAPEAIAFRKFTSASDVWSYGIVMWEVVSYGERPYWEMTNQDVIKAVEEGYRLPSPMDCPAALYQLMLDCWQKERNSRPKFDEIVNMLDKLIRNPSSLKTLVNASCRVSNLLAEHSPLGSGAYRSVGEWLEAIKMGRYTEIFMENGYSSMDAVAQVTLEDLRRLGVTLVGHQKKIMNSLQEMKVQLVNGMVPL

[15] = target: Homeodomain-interacting protein kinase 3 (Homo sapiens) (UniProt Q9H422); test: Inhibition of HIPK3 at 1 uM

Measured: inhibition

Chain of Serine/threonine-protein kinase MARK1 (Homo sapiens) (Q9P0L2 whole entry, looked up): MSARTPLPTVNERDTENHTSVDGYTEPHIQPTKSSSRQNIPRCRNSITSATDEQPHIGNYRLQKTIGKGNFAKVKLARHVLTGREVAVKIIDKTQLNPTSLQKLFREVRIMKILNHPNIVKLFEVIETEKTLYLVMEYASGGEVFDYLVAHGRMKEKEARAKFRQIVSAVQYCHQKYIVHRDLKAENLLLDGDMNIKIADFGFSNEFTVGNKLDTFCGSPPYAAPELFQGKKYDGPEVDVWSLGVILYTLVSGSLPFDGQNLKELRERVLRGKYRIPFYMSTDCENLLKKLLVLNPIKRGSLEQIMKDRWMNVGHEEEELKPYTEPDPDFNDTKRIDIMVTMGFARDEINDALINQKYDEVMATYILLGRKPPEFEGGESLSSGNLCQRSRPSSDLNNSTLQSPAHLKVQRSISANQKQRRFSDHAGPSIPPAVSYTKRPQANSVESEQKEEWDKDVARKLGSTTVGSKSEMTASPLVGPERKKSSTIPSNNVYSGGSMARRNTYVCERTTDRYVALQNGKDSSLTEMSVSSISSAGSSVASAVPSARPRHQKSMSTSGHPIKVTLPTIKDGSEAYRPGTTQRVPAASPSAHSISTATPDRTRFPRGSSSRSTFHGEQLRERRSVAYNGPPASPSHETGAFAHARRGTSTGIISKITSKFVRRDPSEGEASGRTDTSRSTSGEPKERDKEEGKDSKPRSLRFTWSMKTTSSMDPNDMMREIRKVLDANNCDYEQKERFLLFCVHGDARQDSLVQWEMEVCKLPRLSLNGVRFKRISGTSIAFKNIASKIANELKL

FC(F)(F)c1ccc(Cl)cc1CN1CCNc2ncc(-c3ccnc(N4CCNCC4)c3)cc21
< 50%: all assays above

CN1CCN(c2ccc(-c3cnc4c(c3)N(Cc3cc(Cl)ccc3Cl)CCN4)cn2)CC1
< 50%: all assays above

COC1CCN(C(=O)c2ccc(-c3cnc4c(c3)N(Cc3cc(Cl)ccc3C(F)(F)F)CCN4)cc2)CC1
not listed: [3] | [7] | [10] | [15]
< 50%: all other assays above

O=C(c1ccc(-c2cnc3c(c2)N(Cc2cc(Cl)ccc2C(F)(F)F)CCN3)cc1)N1CCCCC1
not listed: [3] | [7] | [10] | [15]
< 50%: all other assays above

O=C(O)c1ccc(-c2cnc3c(c2)N(Cc2cc(Cl)ccc2C(F)(F)F)CCN3)cc1
not listed: [3] | [7] | [10] | [15]
< 50%: all other assays above

CN1CCN(c2ccc(-c3cnc4c(c3)N(Cc3cc(F)ccc3F)CCN4)cn2)CC1
< 50%: all assays above

O=C(c1ccc(-c2cnc3c(c2)N(Cc2cc(Cl)ccc2C(F)(F)F)CCN3)cc1)N1CCC(N2CCCC2)CC1
not listed: [3] | [7] | [10] | [15]
< 50%: all other assays above

CN1CCN(c2ccc(-c3cnc4c(c3)N(Cc3c(F)ccc(F)c3Cl)CCN4)cn2)CC1
< 50%: all assays above

CC(=O)N1CCN(c2cc(-c3cnc4c(c3)N(Cc3cc(Cl)ccc3C(F)(F)F)CCN4)ccn2)CC1
< 50%: all assays above

CN1CCN(c2ccc(-c3cnc4c(c3)N(Cc3cc(Cl)ccc3C(F)(F)F)CCN4)cn2)CC1
< 50%: all assays above

From ChEMBL document CHEMBL1165965, “Synthesis and structure-activity relationships of 1,2,3,4-tetrahydropyrido[2,3-b]pyrazines as potent and selective inhibitors of the anaplastic lymphoma kinase” (Bioorg Med Chem, 2010)
